Measurements taken from ChEMBL document CHEMBL1135702, “Antitumor polycyclic acridines. 8.(1) Synthesis and telomerase-inhibitory activity of methylated pentacyclic acridinium salts” (J Med Chem, 2002).
pIC50: −log10 of the molar value.

Assays:
[1] = molecular target: Telomerase reverse transcriptase (Homo sapiens, UniProt O14746); experiment: Inhibition of telomerase activity using TRAP assay
How it was run: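 Telomerase came from lysates of exponentially growing A2780 cells (CHAPS buffer, 30 min on ice, 0.1 mM AEBSF), using 40 ng protein. TS primer was extended in TRAP buffer (pH 8.3, 68 mM KCl) with 50 μM dNTPs and [α-³²P]dCTP, compound at various final concentrations, for 20 min at 25 °C. After 85 °C inactivation, the CX primer was added with Taq for 31 PCR cycles. Products were read by phosphoimaging or scintillation counting.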

[2] = Growth inhibition in the NCI 60 cell panel; type: functional; conditions: Homo sapiens
[3] = Selectivity index (GI50/Telomerase IC50)

Sequence of Telomerase reverse transcriptase (O14746 whole entry): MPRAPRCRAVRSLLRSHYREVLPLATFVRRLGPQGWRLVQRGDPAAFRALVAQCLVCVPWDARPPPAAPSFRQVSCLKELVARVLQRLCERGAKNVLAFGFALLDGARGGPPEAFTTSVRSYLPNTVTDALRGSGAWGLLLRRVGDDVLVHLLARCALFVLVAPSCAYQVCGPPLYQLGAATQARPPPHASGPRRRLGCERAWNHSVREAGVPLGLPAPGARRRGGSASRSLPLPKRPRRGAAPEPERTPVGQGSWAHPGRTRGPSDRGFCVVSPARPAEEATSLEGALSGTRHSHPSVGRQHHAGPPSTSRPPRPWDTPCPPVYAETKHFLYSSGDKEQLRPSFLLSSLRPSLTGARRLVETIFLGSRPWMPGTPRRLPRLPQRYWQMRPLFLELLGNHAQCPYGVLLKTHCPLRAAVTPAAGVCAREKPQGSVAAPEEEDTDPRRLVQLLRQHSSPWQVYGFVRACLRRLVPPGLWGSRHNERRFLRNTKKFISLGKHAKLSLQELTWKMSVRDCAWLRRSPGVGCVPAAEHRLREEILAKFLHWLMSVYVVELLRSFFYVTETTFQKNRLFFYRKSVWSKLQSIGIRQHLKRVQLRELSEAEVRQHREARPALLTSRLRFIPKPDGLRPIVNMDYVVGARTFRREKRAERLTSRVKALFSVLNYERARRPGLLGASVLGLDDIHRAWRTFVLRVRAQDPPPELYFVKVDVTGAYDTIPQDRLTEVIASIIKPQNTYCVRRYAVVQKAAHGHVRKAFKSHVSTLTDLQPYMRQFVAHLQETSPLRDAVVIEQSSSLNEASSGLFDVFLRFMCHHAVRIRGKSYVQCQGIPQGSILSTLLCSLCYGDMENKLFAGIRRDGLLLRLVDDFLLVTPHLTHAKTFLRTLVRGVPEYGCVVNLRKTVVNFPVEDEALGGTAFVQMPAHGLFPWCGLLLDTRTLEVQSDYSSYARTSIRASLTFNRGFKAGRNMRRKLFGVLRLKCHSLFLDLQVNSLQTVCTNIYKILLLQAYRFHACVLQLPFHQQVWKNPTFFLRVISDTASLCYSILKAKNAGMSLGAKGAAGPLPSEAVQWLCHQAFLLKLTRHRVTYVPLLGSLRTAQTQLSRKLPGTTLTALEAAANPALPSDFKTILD

SMILES | pIC50 [1] | SI [3] | GI50 [2] [nM]
c1ccc2c(c1)Nc1cccc3cc4[n+](c-2c13)CCC4 | – | – | 90
CCN1c2ccccc2-c2c3c1cc(C)cc3c1ccccc1[n+]2CC | 5.70 | 0.5 | 1100
Cc1cc2c3c([n+](C)c4ccccc4c3c1)-c1ccccc1N2C | 6.12 | 1.7 | 1290

More lines, main results first:

pIC50 [1] | SI [3] | SMILES | GI50 [2] [nM]
6.60 | 17 | Cc1cc2c3c([n+](C)c4ccc(Cl)cc4c3c1)-c1cc(Cl)ccc1N2C | 4170
6.48 | 40 | Cc1cc2c3c([n+](C)c4ccc(F)cc4c3c1)-c1cc(F)ccc1N2C | 13200
6.60 | 1.8 | Cc1ccc2c(c1)-c1c3c(cc(C)cc3c3cc(C)ccc3[n+]1C)N2C | 410
6.42 | – | CN1c2ccccc2-c2c3c1cccc3c1ccccc1[n+]2C | –
